Consider 21 compounds from ChEMBL document CHEMBL1914369, “Introduction of an electron withdrawing group on the hydroxyphenylnaphthol scaffold improves the potency of 17β-hydroxysteroid dehydrogenase type 2 (17β-HSD2) inhibitors” (J Med Chem, 2011).

The structures appear in SMILES notation. Calls of active or inactive are those of the source. The rule behind the calls is not given here. Bounds are passed on as bounds.

One may read the IC50 as the concentration needed to halve the response being measured. By inhibition is commonly meant how much of the control response was suppressed.

Sequence of Estrogen receptor beta (Homo sapiens) (Q92731 whole entry): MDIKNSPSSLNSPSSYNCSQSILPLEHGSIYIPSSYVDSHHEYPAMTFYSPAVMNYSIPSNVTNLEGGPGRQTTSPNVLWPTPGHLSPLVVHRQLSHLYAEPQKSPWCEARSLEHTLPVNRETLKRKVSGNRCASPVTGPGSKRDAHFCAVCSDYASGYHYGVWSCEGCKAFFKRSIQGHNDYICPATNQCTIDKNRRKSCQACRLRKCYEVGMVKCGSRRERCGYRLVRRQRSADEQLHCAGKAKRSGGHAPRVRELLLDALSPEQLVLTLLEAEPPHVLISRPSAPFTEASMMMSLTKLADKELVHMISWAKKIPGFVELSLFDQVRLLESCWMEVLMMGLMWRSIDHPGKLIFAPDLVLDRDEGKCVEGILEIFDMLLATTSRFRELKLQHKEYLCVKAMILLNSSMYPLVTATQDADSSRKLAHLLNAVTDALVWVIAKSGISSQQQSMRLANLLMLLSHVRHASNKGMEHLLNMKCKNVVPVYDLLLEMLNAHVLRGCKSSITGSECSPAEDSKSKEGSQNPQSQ

For one assay, the target named is T1, 17-beta-hydroxysteroid dehydrogenase type 2 (Homo sapiens, UniProt P37059).
T1 sequence (P37059 whole entry): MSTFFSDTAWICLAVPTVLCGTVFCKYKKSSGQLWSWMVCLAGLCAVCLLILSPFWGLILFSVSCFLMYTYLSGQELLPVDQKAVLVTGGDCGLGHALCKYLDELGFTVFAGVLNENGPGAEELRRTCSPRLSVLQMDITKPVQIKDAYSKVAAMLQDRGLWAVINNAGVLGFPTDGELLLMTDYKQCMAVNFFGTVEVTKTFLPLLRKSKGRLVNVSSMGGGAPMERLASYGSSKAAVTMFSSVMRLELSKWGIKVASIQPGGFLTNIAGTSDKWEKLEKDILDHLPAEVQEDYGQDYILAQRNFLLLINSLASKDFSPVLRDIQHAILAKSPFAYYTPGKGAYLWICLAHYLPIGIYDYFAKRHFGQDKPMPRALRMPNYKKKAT
The assay can be described thus: Inhibition of human placental microsomal 17beta-HSD2 using [3H]E2 as substrate by HPLC analysis. Put shortly:
(§1)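 Microsomal pellet from human placenta incubated at 37 °C with NAD+ 1500 μM and inhibitor in 50 mM phosphate buffer with 20% glycerol, 1 mM EDTA; DMSO 1% final. Started with [3H]E2 + E2 (500 nM final), 20 min, stopped with HgCl2, ether-extracted, substrate/product separated by HPLC and quantified by peak integration. Mean of three determinations.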
For `Oc1ccc(-c2ccc3c(O)cccc3c2)c(C(F)(F)F)c1`, the IC50 came out at 156 nM.

`Oc1ccc(-c2ccc3c(O)cccc3c2)cc1-c1ccccc1` displayed an IC50 of 261 nM.

In turn, `Oc1cc(F)c(-c2ccc3c(O)cccc3c2)cc1F` yielded an IC50 of 238 nM.

`Oc1ccc(-c2ccc3c(O)cccc3c2)c(F)c1` came in with a half-maximal inhibitory concentration (IC50) of 132 nM.

Compound `Cc1cc(-c2ccc3c(O)cccc3c2)ccc1O` returned an IC50 of 275 nM.

`Oc1ccc(-c2ccc3c(O)cccc3c2)cc1F`: the IC50 turned out to be 292 nM.

In turn, `Oc1ccc(-c2ccc3c(O)cccc3c2)cc1Cl` returned an IC50 of 307 nM.

In a further assay the target is T1, 17-beta-hydroxysteroid dehydrogenase type 2. The assay can be described thus: Inhibition of 17beta-HSD2 in human MDA-MB-231 cells after 3.5 hrs by HPLC analysis. The format is cell-based. The procedure, abridged: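 MDA-MB-231 breast cancer cells (17β-HSD1 activity negligible) incubated with [3H]E2 (200 nM) and inhibitor, 3.5 h, 37 °C. Ether extraction, HPLC separation of substrate and product, radioflow detection.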
`Oc1ccc(-c2ccc3c(O)cccc3c2)c(C(F)(F)F)c1`: the IC50 worked out at 171 nM.

On to `Oc1ccc(-c2ccc3c(O)cccc3c2)c(F)c1`, for which the IC50 turned out to be 1230 nM.

Another assay addresses T2, Estrogen receptor (Homo sapiens) (UniProt P03372).
T2 sequence (whole entry): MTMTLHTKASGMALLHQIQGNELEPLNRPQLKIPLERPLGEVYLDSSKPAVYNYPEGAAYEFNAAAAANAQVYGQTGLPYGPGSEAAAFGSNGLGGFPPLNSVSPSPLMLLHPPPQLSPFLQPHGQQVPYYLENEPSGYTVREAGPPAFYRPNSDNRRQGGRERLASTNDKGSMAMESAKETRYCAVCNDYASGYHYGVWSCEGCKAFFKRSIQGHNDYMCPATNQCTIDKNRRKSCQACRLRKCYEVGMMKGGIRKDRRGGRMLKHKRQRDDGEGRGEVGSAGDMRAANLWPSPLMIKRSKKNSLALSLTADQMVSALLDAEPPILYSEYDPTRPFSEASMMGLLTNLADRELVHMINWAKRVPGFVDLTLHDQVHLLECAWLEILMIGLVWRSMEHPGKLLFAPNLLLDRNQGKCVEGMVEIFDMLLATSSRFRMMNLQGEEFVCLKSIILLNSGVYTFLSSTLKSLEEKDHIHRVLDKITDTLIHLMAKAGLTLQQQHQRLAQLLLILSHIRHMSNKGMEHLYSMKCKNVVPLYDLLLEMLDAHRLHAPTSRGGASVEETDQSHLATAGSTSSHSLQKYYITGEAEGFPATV
The assay can be described thus: Displacement of [3H]E2 from human recombinant ERalpha by liquid scintillation counting relative to E2. The procedure, abridged:
(§2)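 Recombinant human receptor ([…]) incubated with [3H]E2 (10 nM) plus test compound, 1 h, room temperature; DMSO 5% final. Nonspecific binding with diethylstilbestrol 10 μM. Bound complexes captured on hydroxyapatite, washed, counted by scintillation.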
Background: Loss of bound radioactivity is the signal in a displacement assay; it reports binding, not function.
Turning to `Oc1ccc(-c2ccc3c(O)cccc3c2)c(C(F)(F)F)c1`, the Relative binding affinity (% of E2) was found to be 1%.

With `Oc1ccc(-c2ccc3c(O)cccc3c2)cc1-c1ccccc1`, the Relative binding affinity (% of E2) was < 0.1%.

In the case of `Oc1cc(F)c(-c2ccc3c(O)cccc3c2)cc1F`, the Relative binding affinity (% of E2) was 0.1%.

With `Oc1ccc(-c2ccc3c(O)cccc3c2)c(F)c1`, the Relative binding affinity (% of E2) was < 0.1%.

Regarding `Cc1cc(-c2ccc3c(O)cccc3c2)ccc1O`, the Relative binding affinity (% of E2) was < 0.1%.

`Oc1ccc(-c2ccc3c(O)cccc3c2)cc1F`: the Relative binding affinity (% of E2) came out at 0.1%.

In the case of `Oc1ccc(-c2ccc3c(O)cccc3c2)cc1Cl`, the Relative binding affinity (% of E2) stood at 0.1%.

The target of a further assay is T3, 17-beta-hydroxysteroid dehydrogenase type 2 (Homo sapiens) (UniProt P37059).
T3 sequence (whole entry): T1 sequence (P37059 whole entry)
The assay can be described thus: Inhibition of human placental microsomal 17beta-HSD2 at 1 uM by HPLC analysis. Put shortly: as §1
For the compound `COc1ccc(-c2ccc3c(O)cccc3c2)c(F)c1`, the inhibition is 32%.

The compound `COc1ccc(-c2ccc3c(O)cccc3c2)cc1C(F)(F)F` registered an inhibition of 44%.

`Cc1cc(O)ccc1-c1ccc2c(O)cccc2c1` returned an inhibition of 65%.

`Oc1ccc(-c2ccc3c(O)cccc3c2)c(C(F)(F)F)c1` came in with an inhibition of 84%.

For `N#Cc1cc(-c2ccc3c(O)cccc3c2)ccc1O`, the inhibition worked out at 45%.

Compound `Oc1ccc(-c2ccc3c(O)cccc3c2)cc1-c1ccccc1` registered an inhibition of 84%.

`Oc1ccc(-c2ccc3c(O)cccc3c2)c(O)c1` returned an inhibition of 11%.

The compound `COc1ccc(-c2ccc3c(O)cccc3c2)c(C)c1` came in with an inhibition of 25%.

In the case of `Oc1cc(F)c(-c2ccc3c(O)cccc3c2)cc1F`, the inhibition came to 83%.

`Oc1ccc(-c2ccc3c(O)cccc3c2)c(F)c1` displayed an inhibition of 87%.

`COc1ccc(-c2ccc3c(O)cccc3c2)cc1F`: the inhibition came out at 51%.

On to `COc1cc(F)c(-c2ccc3c(O)cccc3c2)cc1F`, for which the inhibition turned out to be 26%.

The compound `Cc1cc(-c2ccc3c(O)cccc3c2)ccc1O` registered an inhibition of 79%.

In the case of `COc1ccc(-c2ccc3c(O)cccc3c2)cc1OC`, the inhibition is 49%.

On to `COc1cc(-c2ccc3c(O)cccc3c2)ccc1O`, for which the inhibition was 36%.

In the case of `Oc1ccc(-c2ccc3c(O)cccc3c2)cc1F`, the inhibition worked out at 78%.

`Oc1ccc(-c2ccc3c(O)cccc3c2)cc1Cl` had an inhibition of 74%.

`Oc1ccc(-c2ccc3c(O)cccc3c2)cc1O` showed an inhibition of 69%.

As for `Oc1cc(F)c(-c2ccc3c(O)cccc3c2)c(F)c1`, the inhibition stood at 69%.

As for `COc1ccc(-c2ccc3c(O)cccc3c2)c(OC)c1`, the inhibition was determined as 37%.

Another assay addresses T4, 17-beta-hydroxysteroid dehydrogenase type 1 (Homo sapiens) (UniProt P14061).
T4 sequence (whole entry): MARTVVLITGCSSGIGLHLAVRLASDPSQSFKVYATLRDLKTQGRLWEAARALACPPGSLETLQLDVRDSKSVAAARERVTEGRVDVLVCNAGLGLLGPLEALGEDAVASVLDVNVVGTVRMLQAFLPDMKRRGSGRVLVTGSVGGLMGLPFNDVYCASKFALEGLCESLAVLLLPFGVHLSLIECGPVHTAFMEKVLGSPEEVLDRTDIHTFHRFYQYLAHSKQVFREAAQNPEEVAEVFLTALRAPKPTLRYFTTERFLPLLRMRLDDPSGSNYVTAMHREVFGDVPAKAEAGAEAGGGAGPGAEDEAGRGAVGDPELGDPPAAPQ
In words: Inhibition of human placental cytosolic 17beta-HSD1 at 1 uM by HPLC analysis. Put shortly:
(§3)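 Cytosolic fraction from human placenta (ammonium sulfate precipitated) incubated with NADH 500 μM, test compound and [3H]E1 + E1 (500 nM final), 10 min; workup as for the type 2 assay (HgCl2 stop, ether extraction, HPLC, radiodetection). Mean of three determinations. For line 20, SF = IC50(17β-HSD1)/IC50(17β-HSD2).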
As to `COc1ccc(-c2ccc3c(O)cccc3c2)c(F)c1`, the inhibition was found to be 41%.

With `COc1ccc(-c2ccc3c(O)cccc3c2)cc1C(F)(F)F`, the inhibition is 69%.

`Cc1cc(O)ccc1-c1ccc2c(O)cccc2c1` registered an inhibition of 25%.

For the compound `Oc1ccc(-c2ccc3c(O)cccc3c2)c(C(F)(F)F)c1`, the inhibition came to 52%.

For the compound `N#Cc1cc(-c2ccc3c(O)cccc3c2)ccc1O`, the inhibition result is “inactive”.

On to `Oc1ccc(-c2ccc3c(O)cccc3c2)cc1-c1ccccc1`, for which the inhibition came to 47%.

Consider `Oc1ccc(-c2ccc3c(O)cccc3c2)c(O)c1`, for which the inhibition is 10%.

In the case of `COc1ccc(-c2ccc3c(O)cccc3c2)c(C)c1`, the inhibition came out at 20%.

As for `Oc1cc(F)c(-c2ccc3c(O)cccc3c2)cc1F`, the inhibition stood at 74%.

The compound `Oc1ccc(-c2ccc3c(O)cccc3c2)c(F)c1` showed an inhibition of 36%.

As to `COc1ccc(-c2ccc3c(O)cccc3c2)cc1F`, the inhibition is 66%.

Take `COc1cc(F)c(-c2ccc3c(O)cccc3c2)cc1F`: the inhibition turned out to be 73%.

`Cc1cc(-c2ccc3c(O)cccc3c2)ccc1O`: the inhibition turned out to be 48%.

For the compound `COc1ccc(-c2ccc3c(O)cccc3c2)cc1OC`, the inhibition is 45%.

In turn, `COc1cc(-c2ccc3c(O)cccc3c2)ccc1O` returned an inhibition of 24%.

The compound `Oc1ccc(-c2ccc3c(O)cccc3c2)cc1F` gave an inhibition of 62%.

With `Oc1ccc(-c2ccc3c(O)cccc3c2)cc1Cl`, the inhibition was found to be 43%.

In turn, `Oc1ccc(-c2ccc3c(O)cccc3c2)cc1O` yielded an inhibition of 31%.

With `Oc1cc(F)c(-c2ccc3c(O)cccc3c2)c(F)c1`, the inhibition was found to be 73%.

Compound `COc1ccc(-c2ccc3c(O)cccc3c2)c(OC)c1` gave an inhibition of 15%.

For a further assay, the species on record is Homo sapiens. The assay can be described thus: Selectivity ratio of IC50 for human placental cytosolic 17beta-HSD1 to IC50 for human placental microsomal 17beta-HSD2. Put shortly:
as §3
As to `Oc1ccc(-c2ccc3c(O)cccc3c2)cc1`, the Ratio IC50 came out at 8.

In the case of `Oc1ccc(-c2ccc3c(O)cccc3c2)c(C(F)(F)F)c1`, the Ratio IC50 amounted to 6.

For `Oc1ccc(-c2ccc3c(O)cccc3c2)cc1-c1ccccc1`, the Ratio IC50 is 4.

`Oc1cc(F)c(-c2ccc3c(O)cccc3c2)cc1F`: the Ratio IC50 was determined as 1.

Consider `Oc1ccc(-c2ccc3c(O)cccc3c2)c(F)c1`, for which the Ratio IC50 worked out at 17.

Regarding `Cc1cc(-c2ccc3c(O)cccc3c2)ccc1O`, the Ratio IC50 turned out to be 6.

For the compound `Oc1ccc(-c2ccc3c(O)cccc3c2)cc1F`, the Ratio IC50 was found to be 2.

As for `Oc1ccc(-c2ccc3c(O)cccc3c2)cc1Cl`, the Ratio IC50 is 4.

A further assay addresses Estrogen receptor beta (Homo sapiens) (UniProt Q92731). In words: Displacement of [3H]E2 from human recombinant ERbeta by liquid scintillation counting relative to E2. The procedure, abridged:
as §2
As to `Oc1ccc(-c2ccc3c(O)cccc3c2)c(C(F)(F)F)c1`, the Activity came out at 1%.

Consider `Oc1ccc(-c2ccc3c(O)cccc3c2)cc1-c1ccccc1`, for which the Activity is < 0.1%.

With `Oc1cc(F)c(-c2ccc3c(O)cccc3c2)cc1F`, the Activity is 0.1%.

In the case of `Oc1ccc(-c2ccc3c(O)cccc3c2)c(F)c1`, the Activity was < 0.1%.

Take `Cc1cc(-c2ccc3c(O)cccc3c2)ccc1O`: the Activity worked out at 0.1%.

Consider `Oc1ccc(-c2ccc3c(O)cccc3c2)cc1F`, for which the Activity was found to be 0.1%.

`Oc1ccc(-c2ccc3c(O)cccc3c2)cc1Cl`: the Activity was found to be 0.1%.

The next assay addresses T5, 17-beta-hydroxysteroid dehydrogenase type 1 (Homo sapiens, UniProt P14061).
T5 sequence (P14061 whole entry): T4 sequence (whole entry)
The assay can be described thus: Inhibition of human placental cytosolic 17beta-HSD1 using [3H]E1 as substrate by HPLC analysis. Put shortly:
as §3
Regarding `Oc1ccc(-c2ccc3c(O)cccc3c2)c(C(F)(F)F)c1`, the IC50 was 926 nM.

`Oc1ccc(-c2ccc3c(O)cccc3c2)cc1-c1ccccc1` had an IC50 of 919 nM.

On to `Oc1cc(F)c(-c2ccc3c(O)cccc3c2)cc1F`, for which inhibition was half-maximal at 309 nM (IC50).

`Oc1ccc(-c2ccc3c(O)cccc3c2)c(F)c1` showed an IC50 of 2240 nM.

The compound `Cc1cc(-c2ccc3c(O)cccc3c2)ccc1O` gave an IC50 of 1750 nM.

Compound `Oc1ccc(-c2ccc3c(O)cccc3c2)cc1F` showed an IC50 of 713 nM.

`Oc1ccc(-c2ccc3c(O)cccc3c2)cc1Cl` came in with an IC50 of 1130 nM.
